Assay outcomes as filed in PubChem BioAssay.
Most compounds without a hit are left out; they make up all but 3.5% or so of the library.
MrgX1 PAM – human MrgX1 positive allosteric modulation, primary screen. MrgX1-HEK293, Fluo-4 calcium flux, FDSS; hits give high values. B-score at 10 µM. Q96LB2. 310,000 compounds, 0.63% hits;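 active means plate-corrected calcium response at least 3 library SD above typical, normal starting fluorescence, not activating the receptor alone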;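 further: compound read alongside a low EC10 to EC30 dose of BAM8-22 agonist; peak minus trough fluorescence over baseline measured at the second addition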
Target sequence (Q96LB2 whole entry, looked up): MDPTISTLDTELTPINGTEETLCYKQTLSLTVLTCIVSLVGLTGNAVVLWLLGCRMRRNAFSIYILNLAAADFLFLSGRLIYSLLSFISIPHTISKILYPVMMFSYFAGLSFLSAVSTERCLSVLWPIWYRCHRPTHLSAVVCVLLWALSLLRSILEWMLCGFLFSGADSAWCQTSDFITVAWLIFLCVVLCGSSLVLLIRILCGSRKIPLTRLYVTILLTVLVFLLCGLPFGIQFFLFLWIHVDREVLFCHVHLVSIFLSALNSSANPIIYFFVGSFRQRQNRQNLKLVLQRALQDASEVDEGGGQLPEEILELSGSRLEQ
MrgX1 ag – human MrgX1 receptor agonism, primary screen; Q96LB2; MrgX1-HEK293 cells, Fluo-4 calcium fluorescence, agonist mode; hits give high values; B-score at 10 µM; 310,000 compounds, 0.44% hits; AID 588627;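 active means calcium response B-score plate-corrected fluorescence ratio at least 3 library SD, with starting fluorescence B-score inside 5 SD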
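Material – MrgX1-expressing HEK293 cells · Input – 15,000 cells seeded per well · Dosing – compound as first of three additions · Times – overnight seeding, then 1 h dark dye loading · Measured by – kinetic Fluo-4 NW fluorescence of intracellular calcium · Read-out – B-scored fluorescence response ratio · Benchmarks – positive and negative control wells on each plate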
RGS4 block – human RGS4 inhibition | P49798 | HEK293 M3R/RGS4 inducible, Fluo-4 calcium flux; hits give high values; triggered by carbachol at its EC20 | B-score at 10 µM | 310,000 compounds, 0.45% hits;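 active means B-score, a plate-corrected calcium signal, over three deviations above library mean, with baseline fluorescence within five deviations of library mean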;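 further: RGS4 expression induced by doxycycline in cells with stable M3 receptor; B-score is computed from the integrated fluorescence ratio over baseline after carbachol; higher B-score means a larger calcium signal and so more RGS4 inhibition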
Target sequence (P49798 whole entry, looked up): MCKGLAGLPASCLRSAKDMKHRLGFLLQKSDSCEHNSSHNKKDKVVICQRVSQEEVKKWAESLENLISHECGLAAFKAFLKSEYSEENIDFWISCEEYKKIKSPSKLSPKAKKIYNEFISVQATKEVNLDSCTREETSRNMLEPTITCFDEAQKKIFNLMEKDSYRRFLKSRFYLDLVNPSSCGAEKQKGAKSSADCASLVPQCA
MrgX1 antag – antagonists of human MrgX1 receptor. Q96LB2. MRGX1-HEK293 calcium flux, Fluo-4, BAM8-22 antagonism; hits give low values. B-score at 10 µM. 310,000 compounds, 1.3% hits. AID 588676;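 active means calcium-response B-score plate-corrected more than 3 library SD below zero, starting fluorescence within 5 deviations, no agonist response on first addition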;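 further: peak minus trough fluorescence over baseline after final BAM8-22 challenge near maximal dose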
RGS4 pot – potentiators or activators of RGS4. 310,000 compounds, 0.92% hits. B-score at 10 µM. HEK293 M3R/inducible RGS4, carbachol calcium flux Fluo4; hits give low values;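 active means B-score of the integrated calcium signal more than 4 SD below the library mean, with starting fluorescence not abnormally high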;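 further: negative B-score means reduced calcium response which marks RGS4 activation or potentiation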
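Material: Inducible-RGS4 HEK293 cells carrying M3 receptor; also added: carbachol at ECmax as muscarinic agonist stimulus; incubation: compound preincubation 20 min at room temperature before agonist; signal: Fluo4-AM (2 µM) calcium-flux fluorescence, kinetic read; measure: integrated calcium ratio converted to B score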
RGS4 block valid – RGS4 inhibitor validation. 1,700 compounds, 65% hits. HEK293 M3R/RGS4, carbachol calcium Fluo-4 fluorescence; carbachol added at its EC20; 0 = buffer wells, 100 = carbachol control. AID 492999. shares compounds with RGS4 block. calcium response, % at 10 µM;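 active means duplicate-averaged calcium response above the buffer-only control mean plus 5 SD of those controls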;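 further: integrated fluorescence ratio F max minus min over baseline F0; higher response in RGS4-induced cells means RGS4 inhibition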
RGS4 uninduced – counter-screen for RGS4 inhibitors: effect in non-induced cells | HEK293 M3R non-induced, carbachol calcium Fluo-4; submaximal (EC20) carbachol stimulus; buffer wells 0%, carbachol control wells 100% | 1,900 compounds, 20% hits | shares compounds with RGS4 block | activity (percent), % at 10 µM; call rule not given here;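 further: RGS4 induction absent so cells express M3R without RGS4; higher means more calcium signal and flags a non-specific hit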
RGS4 inh ctr2 – second counter-screen for RGS4 inhibitors: non-induced cells without carbachol. shares compounds with RGS4 block. HEK293 M3R/RGS4 non-induced, Fluo-4 calcium, no carbachol; normalised: buffer wells 0%, carbachol wells 100%. calcium response (agonist-mode artifact), % at 10 µM. 1,900 compounds, 22% hits. AID 493001;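 active means duplicate-averaged calcium rise in uninduced cells above buffer wells' mean plus 5 SD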
The depositor's hits bear a star; i = inactive; / = not tested or not shown.

SMILES | MrgX1 PAM | MrgX1 ag | RGS4 block | MrgX1 antag | RGS4 pot | RGS4 block valid | RGS4 uninduced | RGS4 inh ctr2
COc1ccc(C(=O)NCCN2C(=O)S/C(=C\c3cccnc3)C2=O)cc1[N+](=O)[O-] | i | i | i | i | i | i | i | i
Oc1ccc(-c2csc(-c3ccccc3)n2)cc1O | i | i | 5.8* | i | i | 24%* | i | i
CC(C)n1c(SC2CCOC2=O)nc2ccccc21 (stereo not drawn) | i | i | i | i | i | / | / | /
Cc1ccc(CN(Cc2cc3cc4c(cc3[nH]c2=O)OCCO4)Cc2nnnn2Cc2ccco2)cc1 | i | i | 12* | i | i | i | i | 16%*
CCOP(=O)(c1ccc(N(C)C)cc1)C(O)c1ccccc1OC (stereo not drawn) | i | i | i | i | i | / | / | /
O=C1COc2ccc(C(=O)CCl)cc2N1 | i | i | 13* | i | i | 66%* | 58%* | 9.5%*
COc1ccccc1NC(=S)NCc1ccc2c(c1)cc(C)n2C | i | i | i | i | i | / | / | /
Nc1n[nH]c(CO)n1 | i | i | i | i | i | / | / | /
CC1(C)COC(/C=C/c2ccc([N+](=O)[O-])cc2)=N1 | i | i | 5.7* | i | i | 8.0%* | 29%* | i
CC[C@]1(c2ccccc2)C(=O)N(C(=O)OC)N1C(=O)OC | i | i | i | i | i | / | / | /
CCCCn1c(NC(C)CC)nc2c1c(=O)[nH]c(=O)n2C (stereo not drawn) | i | i | 4.7* | i | i | 9.5%* | i | i
COc1ccc(C(C[N+](=O)[O-])c2c(-c3ccccc3)cc3ccccn23)cc1 (stereo not drawn) | i | i | 15* | i | i | 12%* | i | i
COc1cc(NS(=O)(=O)c2ccc(Nc3nc(-c4ccccn4)cs3)cc2)nc(OC)n1 | i | i | i | i | i | / | i | i
COc1ccc(NS(=O)(=O)c2ccc3nc(COc4cccc5ccccc45)[nH]c3c2)cc1 | i | i | 8.5* | i | i | 7.0%* | i | i
O=C(Nc1ccc2nc3n(c(=O)c2c1)CCCCC3)c1c(F)ccc([N+](=O)[O-])c1F | i | 37* | 5.2* | i | i | 33%* | i | 12%*
O=C(CSc1nccn1Cc1ccccc1)Nc1nccs1 | i | i | i | i | i | / | / | /
C=CCOc1ccc2c(c1)C(=NO)c1cc(OCC=C)ccc1-2 | i | i | 5.6* | i | i | 9.5%* | i | i
CCN(CC)CCN(Cc1cc2cc3c(cc2[nH]c1=O)OCCO3)C(=S)NCCCOC | i | i | i | i | i | i | i | i
Cc1nn(-c2ccccc2)c(C)c1/C=N/NC(=O)c1ccccc1O | i | i | i | i | i | / | / | /
COc1ccc(Cl)cc1NC(=O)c1cc(-c2cc(C)ccc2O)n[nH]1 | i | i | i | i | i | i | i | i
CCOC(=O)[C@@H]1[C@H]2COc3ccccc3[C@H]2N2C(=O)N(c3ccccc3)C(=O)[C@]12C | i | i | i | i | i | i | i | i
O=C(/C=C\NCC(=O)c1ccccc1)c1ccc2ccccc2c1 | i | i | 6.5* | i | i | 16%* | 30%* | i
O=C(O)CN1C(=O)/C(=C\c2cccc(OCc3ccccc3)c2)SC1=S | i | i | i | i | i | / | / | /
CCCCC1=CC2=C(c3ccco3)C(=O)C(C)(OC(=O)c3ccc(OC)cc3)C(=O)C2=CN1Cc1ccccc1 (stereo not drawn) | i | i | i | -5.4* | i | i | i | i
Cc1c(Cl)ccc2c(C(=O)O)cc(-c3ccccc3)nc12 | i | i | 5.8* | i | i | 22%* | 40%* | i
SMILES | MrgX1 PAM | MrgX1 ag | RGS4 block | MrgX1 antag | RGS4 pot | RGS4 block valid | RGS4 uninduced | RGS4 inh ctr2
O=C(O)c1[nH]c2ccccc2c1-c1ccccc1 | i | i | i | i | i | / | / | /
COc1ccc(CCn2nnnc2CN2CCN(C(=O)c3ccco3)CC2)cc1OC | i | i | i | i | i | / | / | /
CC(=O)/C=C1/C(=O)Nc2ccccc21 | i | i | 18* | i | i | 34%* | 44%* | 26%*
COc1cccc(CNC(=O)C2CCN(S(=O)(=O)c3cnc[nH]3)CC2)c1 | i | i | i | i | i | / | / | /
O=c1[nH][nH]c(-c2ccccc2O)c1C(C[N+](=O)[O-])c1ccc(Cl)cc1Cl (stereo not drawn) | i | i | 6.2* | i | i | i | i | i
COc1ccccc1NC(=O)CC1S/C(=N/N=C2\CCCc3ccccc32)NC1=O (stereo not drawn) | i | i | 6.1* | i | i | 60%* | 62%* | i
CCCCN(C(=O)CSCC(=O)Nc1cccc(C)c1)c1c(N)n(Cc2ccccc2)c(=O)[nH]c1=O | i | i | i | i | i | / | / | /
COc1cccc(C(=O)Nc2cccc(OC(C)=O)c2)c1 | i | i | i | i | i | / | / | /
CCOC(=O)C1CCN(C(c2cc3c(C)ccc(C)c3[nH]c2=O)c2nnnn2C2CCCCC2)CC1 (stereo not drawn) | i | i | i | i | i | i | i | i
O=C(CSCc1c(Cl)cccc1Cl)Nc1ccccc1-c1ccccc1 | i | i | i | i | i | / | / | /
CC(C)(C)c1ccc(S(=O)(=O)N2CCC(N3CCCCC3)CC2)cc1 | i | i | i | i | i | / | / | /
O=C(/C=C/c1cccc([N+](=O)[O-])c1)n1cnc2ccccc21 | / | / | 7.9* | / | i | 19%* | i | i
Cc1ccc(C)c(-c2cc(C(=O)Nc3sc(C)c(C)c3C(N)=O)c3ccccc3n2)c1 | i | i | i | i | i | / | i | 7.0%*
Cc1ccc(OCC(=O)NC(=S)Nc2ccc(Br)cn2)cc1C | i | i | i | i | i | / | / | /
